Assay [1] has as its target T1, Glycine receptor subunit alpha-1 (Rattus norvegicus, UniProt P07727).
T1 sequence (P07727 whole entry): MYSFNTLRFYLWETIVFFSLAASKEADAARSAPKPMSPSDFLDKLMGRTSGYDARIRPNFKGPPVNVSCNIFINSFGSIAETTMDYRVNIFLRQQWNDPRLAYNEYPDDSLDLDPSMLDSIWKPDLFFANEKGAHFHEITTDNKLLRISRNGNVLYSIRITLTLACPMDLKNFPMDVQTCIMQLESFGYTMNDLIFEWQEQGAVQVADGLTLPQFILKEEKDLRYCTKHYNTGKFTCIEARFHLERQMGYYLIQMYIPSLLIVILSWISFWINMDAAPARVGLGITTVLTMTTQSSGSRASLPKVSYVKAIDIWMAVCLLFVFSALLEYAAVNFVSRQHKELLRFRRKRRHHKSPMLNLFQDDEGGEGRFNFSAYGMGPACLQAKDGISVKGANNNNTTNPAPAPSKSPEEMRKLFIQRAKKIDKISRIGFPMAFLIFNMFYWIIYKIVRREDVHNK
As to the kind of experiment: Displacement of [3H]strychnine from GlyR in Wistar rat spinal cord by scintillation spectrometry. An outline of the steps:
(§1)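 Duplicate aliquots filtered, washed with ice-cold buffer, counted by scintillation. Nonspecific binding defined with 2 mM glycine. IC50 and Hill slope from nonlinear sigmoidal fitting. Two-site fits used pooled data, chosen by F test.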

Assay [2] has as its target T1, Glycine receptor subunit alpha-1. As to the kind of experiment: Displacement of [3H]strychnine from GlyR high affinity site in Wistar rat spinal cord by scintillation spectrometry. An outline of the steps:
as §1

Assay [3] shares this target. Kind of assay: Displacement of [3H]strychnine from GlyR low affinity site in Wistar rat spinal cord by scintillation spectrometry. In a few lines: as §1
Assay [4] has as its target T2, Glycine receptor subunit alpha-1 (Rattus norvegicus) (UniProt P07727).
T2 sequence (whole entry): T1 sequence (P07727 whole entry)
As to the kind of experiment: Selectivity ratio of IC50 for GlyR low affinity site to IC50 for GlyR high affinity site in Wistar rat spinal cord.

The target of assay [5] is T3, 5-hydroxytryptamine receptor 3A (Rattus norvegicus, UniProt P35563).
T3 sequence (P35563 whole entry): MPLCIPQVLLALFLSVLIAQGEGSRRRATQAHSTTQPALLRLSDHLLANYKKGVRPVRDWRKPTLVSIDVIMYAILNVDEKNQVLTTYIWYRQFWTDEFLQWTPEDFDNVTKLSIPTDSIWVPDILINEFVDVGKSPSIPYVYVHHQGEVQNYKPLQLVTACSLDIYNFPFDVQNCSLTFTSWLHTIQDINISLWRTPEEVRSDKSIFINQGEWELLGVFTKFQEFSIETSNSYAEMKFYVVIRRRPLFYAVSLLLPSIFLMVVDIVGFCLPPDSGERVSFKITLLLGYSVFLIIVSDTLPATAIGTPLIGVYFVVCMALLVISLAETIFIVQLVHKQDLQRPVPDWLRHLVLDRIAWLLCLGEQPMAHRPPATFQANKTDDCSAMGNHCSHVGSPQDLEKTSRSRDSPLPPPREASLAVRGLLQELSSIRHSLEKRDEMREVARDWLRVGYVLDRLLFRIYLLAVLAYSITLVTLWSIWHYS
Kind of assay: Displacement of [3H]granisectron from 5HT3 receptor in Wistar rat forebrain. In a few lines: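 Crude membranes from male rat forebrain (cortex + hippocampus), homogenized in 10 mM HEPES/140 mM NaCl pH 7.5, centrifuged, washed, frozen; thawed and spun before use. Incubated with 0.2 nM [3H]granisetron at 0 °C for 2.5 h. Nonspecific binding defined with 10 µM granisetron.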

Assay [6] has as its target T1, Glycine receptor subunit alpha-1. Kind of assay: Displacement of [3H]strychnine from GlyR in Wistar rat spinal cord by scintillation spectrometry in presence of 10 uM glycine. An outline of the steps: as §1
The target is the same in assay [7]. As to the kind of experiment: Displacement of [3H]strychnine from GlyR high affinity site in Wistar rat spinal cord by scintillation spectrometry in presence of 10 uM glycine. An outline of the steps:
as §1

Assay [8] has the same target. Kind of assay: Displacement of [3H]strychnine from GlyR low affinity site in Wistar rat spinal cord by scintillation spectrometry in presence of 10 uM glycine. An outline of the steps:
as §1

In the case of `CN1[C@@H]2CC[C@H]1C[C@H](OC(=O)c1cc3ccccc3[nH]1)C2`, the results for the IC50 in assay [1], in assay [2] and in assay [3] were 4.68 µM, 0.0603 µM and 7.94 µM, respectively. Besides, in assay [4], the Ratio IC50 was found to be 133.

`CN1[C@@H]2CC[C@H]1C[C@@H](OC(=O)c1cccnc1)C2`: the IC50 in assay [1] is 4.27 µM; in assay [2], 0.0589 µM; in assay [3] it was 22.9 µM. For the same molecule, the Ratio IC50 in assay [4] came to 390.

Molecule `O=C(O[C@H]1C[C@H]2CC[C@@H](C1)N2)c1cccs1` gave an IC50 in assay [1] of 0.0417 µM. Moreover, the Ratio IC50 in assay [4] is 1.

Regarding `O=C(O[C@H]1C[C@H]2CC[C@@H](C1)N2)c1ccco1`, the IC50 in assay [1] is 0.0794 µM. In assay [4], the Ratio IC50 came to 1.

`Cn1c(C(=O)O[C@H]2C[C@H]3CC[C@@H](C2)N3)cc2ccccc21`: the IC50 was 0.0339 µM in assay [1]; 0.0115 µM in assay [2]; 0.126 µM in assay [3]; 0.025 µM in assay [5]; 0.0708 µM in assay [6]; 0.00107 µM in assay [7]. In assay [8], the IC50 is 0.135 µM. Moreover, in assay [4], the Ratio IC50 is 11.

In assay [1], `O=C(O[C@H]1C[C@H]2CC[C@@H](C1)N2)c1cnc2ccccc2c1` showed an IC50 of 0.166 µM. The Ratio IC50 in assay [4] is 1.

In the case of `CN1[C@@H]2CC[C@H]1C[C@@H](OC(=O)c1ccco1)C2`, the IC50 in assay [1] was 5.62 µM; in assay [2], 0.0501 µM; in assay [3], 10 µM. Further, the Ratio IC50 in assay [4] was found to be 200.

In assay [1], `O=C(O[C@H]1C[C@H]2CC[C@@H](C1)N2)c1ccc[nH]1` showed an IC50 of 0.129 µM. The Ratio IC50 in assay [4] was found to be 1.

`CN1[C@@H]2CC[C@H]1C[C@@H](OC(=O)c1ccc[nH]1)C2`: the IC50 in assay [1] was 11.2 µM; in assay [2], 0.0339 µM; in assay [3] it was 20.9 µM. For the same molecule, the Ratio IC50 in assay [4] was 615.

As for `CN1[C@@H]2CC[C@H]1C[C@@H](OC(=O)c1cccs1)C2`, the IC50 is 1.91 µM in assay [1], 0.0891 µM in assay [2] and 4.27 µM in assay [3]. In assay [4], the Ratio IC50 stood at 47.

With `CN1[C@@H]2CC[C@H]1C[C@@H](OC(=O)c1cc3ccccc3n1C)C2`, the IC50 is 1.58 µM in assay [1], 0.0102 µM in assay [2], 2.4 µM in assay [3] and 0.018 µM in assay [5]. The Ratio IC50 in assay [4] was found to be 240.

In the case of `O=C(O[C@H]1C[C@H]2CC[C@@H](C1)N2)c1cccnc1`, the IC50 in assay [1] was 0.1 µM. Besides, the Ratio IC50 in assay [4] came to 1.

On to `CN1[C@@H]2CC[C@H]1C[C@@H](OC(=O)c1cnc3ccccc3c1)C2`, for which the concentration for half-maximal inhibition (IC50) in assay [1] is 1.91 µM; in assay [2] it was 0.0724 µM; in assay [3], 5.5 µM. Further, in assay [4], the Ratio IC50 was found to be 76.

In assay [1], `CN1[C@@H]2CC[C@H]1C[C@@H](OC(=O)c1cccn1C)C2` gave an IC50 of 7.59 µM. Also, the Ratio IC50 in assay [4] was > 1.

Turning to `O=C(O[C@H]1C[C@H]2CC[C@@H](C1)N2)c1cc2ccccc2[nH]1`, the results for the IC50 in assay [1] and in assay [5] were 0.234 µM and 0.032 µM, respectively. Also, the Ratio IC50 in assay [4] was 1.

The values above are taken from ChEMBL document CHEMBL1152584, “Synthesis of heteroaromatic tropeines and heterogeneous binding to glycine receptors” (Bioorg Med Chem, 2009).
